# According to ChEMBL document CHEMBL4422635, “Structure-Based Discovery of a Subtype-Selective Inhibitor Targeting a Transient Receptor Potential Vanilloid Channel” (J Med Chem, 2019):
# Active and inactive are the calls of the source. No cut-off for these calls is given here.
# How the values were obtained:
# [1] = biological target: T1, Transient receptor potential cation channel subfamily V member 2 (Homo sapiens) (UniProt Q9Y5S1); test: Antagonist activity at TRPV2 in human PC3M cells assessed as inhibition of LPA-induced intracellular calcium levels at 100 uM Fluo-4 AM-based fluorescence assay; type: cell-based
# T1 sequence (whole entry): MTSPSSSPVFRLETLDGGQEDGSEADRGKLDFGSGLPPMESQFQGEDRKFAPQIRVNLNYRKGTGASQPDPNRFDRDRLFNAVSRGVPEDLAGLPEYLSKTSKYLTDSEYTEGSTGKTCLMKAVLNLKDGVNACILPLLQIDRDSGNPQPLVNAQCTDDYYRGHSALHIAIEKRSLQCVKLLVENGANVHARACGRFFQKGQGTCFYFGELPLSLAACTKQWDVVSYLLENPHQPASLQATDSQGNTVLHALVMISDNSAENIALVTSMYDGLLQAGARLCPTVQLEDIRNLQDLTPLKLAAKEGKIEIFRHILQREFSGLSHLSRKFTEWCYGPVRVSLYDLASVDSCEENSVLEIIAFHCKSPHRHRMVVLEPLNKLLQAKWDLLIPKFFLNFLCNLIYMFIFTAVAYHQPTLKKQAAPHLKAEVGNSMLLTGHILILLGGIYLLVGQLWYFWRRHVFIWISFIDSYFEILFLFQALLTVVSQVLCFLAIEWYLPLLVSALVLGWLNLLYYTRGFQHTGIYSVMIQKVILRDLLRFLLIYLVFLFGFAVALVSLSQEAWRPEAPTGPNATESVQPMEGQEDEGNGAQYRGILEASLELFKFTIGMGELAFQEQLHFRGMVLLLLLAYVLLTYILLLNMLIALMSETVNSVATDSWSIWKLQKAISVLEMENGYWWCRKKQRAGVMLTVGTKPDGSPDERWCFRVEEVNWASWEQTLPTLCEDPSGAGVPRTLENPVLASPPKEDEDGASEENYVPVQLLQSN
# In short: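 PC-3M cells cultured 24 h, loaded with 2 μM Fluo-4 AM in HBSS for 45 min at 37 °C, then compound added. Cytoplasmic Ca2+ rise read as relative fluorescence at ex 485 / em 525 nm.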
# [2] = test system: T2, Transient receptor potential cation channel subfamily V member 2 (Mus musculus), Q9WTR1 [F467S]; test: Antagonist activity at mouse TRPV2 F467S mutant expressed in HEK293T cells assessed as inhibition of 2-APB evoked currents at 0.3 to 3 uM by whole-cell patch clamp assay; type: cell-based
# T2 sequence (whole entry): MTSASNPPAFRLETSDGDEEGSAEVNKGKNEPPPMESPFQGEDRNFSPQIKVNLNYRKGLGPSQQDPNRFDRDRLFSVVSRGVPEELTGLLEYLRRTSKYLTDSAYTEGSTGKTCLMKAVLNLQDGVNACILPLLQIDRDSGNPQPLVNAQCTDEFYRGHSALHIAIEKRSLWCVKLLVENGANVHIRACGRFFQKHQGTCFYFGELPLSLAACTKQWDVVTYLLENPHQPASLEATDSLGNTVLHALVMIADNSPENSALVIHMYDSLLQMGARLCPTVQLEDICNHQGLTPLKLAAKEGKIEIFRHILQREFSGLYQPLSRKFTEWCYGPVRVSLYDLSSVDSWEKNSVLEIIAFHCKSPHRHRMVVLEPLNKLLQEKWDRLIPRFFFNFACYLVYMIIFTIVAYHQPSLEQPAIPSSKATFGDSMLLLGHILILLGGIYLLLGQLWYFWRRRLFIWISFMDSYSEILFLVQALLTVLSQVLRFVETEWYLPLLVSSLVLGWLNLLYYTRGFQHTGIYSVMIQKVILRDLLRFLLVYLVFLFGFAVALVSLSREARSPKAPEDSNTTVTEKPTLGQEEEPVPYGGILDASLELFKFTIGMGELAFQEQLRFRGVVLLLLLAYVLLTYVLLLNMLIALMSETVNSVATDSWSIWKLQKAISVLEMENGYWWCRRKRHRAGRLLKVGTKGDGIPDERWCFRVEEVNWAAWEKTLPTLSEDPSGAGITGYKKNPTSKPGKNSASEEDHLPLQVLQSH
# In short: (§1)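 Whole-cell voltage clamp of transiently transfected HEK293T cells co-expressing GFP, recorded 36-96 h post-transfection. Hold -60 mV; pipettes 3-7 MΩ. Bath 165 mM NaCl, 10 mM HEPES pH 7.3; pipette 140 mM KCl, 10 mM HEPES pH 7.3. Room temperature (~25 °C). IC50 from Hill fits of I/I0, the current ratio after vs before inhibitor; mean ± SEM.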
# [3] = test system: PC-3M; test: Antimetastatic activity in human PC3M cells at 5 to 20 uM after 24 hrs by transwell migration assay; type: functional, cell-based
# In short: (§2)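 PC-3M cells kept in RPMI 1640 with 10% FBS at 37 °C, 5% CO2.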
# [4] = test system: PC-3M; test: Cytotoxicity against human PC3M cells assessed as reduction in cell viability up to 20 uM after 48 hrs by SRB assay; type: cell-based; in short: as §2
# [5] = test system: PC-3M; test: Antimetastatic activity in human PC3M cells transfected with TRPV2 siRNA at 5 to 20 uM after 24 hrs by transwell migration assay; type: functional, cell-based
# [6] = biological target: T3, Transient receptor potential cation channel subfamily V member 3 (Mus musculus) (UniProt Q8K424); test: Antagonist activity at mouse TRPV3 expressed in HEK293T cells assessed as inhibition of 2-APB evoked currents at 3 to 10 uM -60 mV holding potential by whole-cell patch clamp assay; type: cell-based; in short: as §1
# T3 sequence (whole entry): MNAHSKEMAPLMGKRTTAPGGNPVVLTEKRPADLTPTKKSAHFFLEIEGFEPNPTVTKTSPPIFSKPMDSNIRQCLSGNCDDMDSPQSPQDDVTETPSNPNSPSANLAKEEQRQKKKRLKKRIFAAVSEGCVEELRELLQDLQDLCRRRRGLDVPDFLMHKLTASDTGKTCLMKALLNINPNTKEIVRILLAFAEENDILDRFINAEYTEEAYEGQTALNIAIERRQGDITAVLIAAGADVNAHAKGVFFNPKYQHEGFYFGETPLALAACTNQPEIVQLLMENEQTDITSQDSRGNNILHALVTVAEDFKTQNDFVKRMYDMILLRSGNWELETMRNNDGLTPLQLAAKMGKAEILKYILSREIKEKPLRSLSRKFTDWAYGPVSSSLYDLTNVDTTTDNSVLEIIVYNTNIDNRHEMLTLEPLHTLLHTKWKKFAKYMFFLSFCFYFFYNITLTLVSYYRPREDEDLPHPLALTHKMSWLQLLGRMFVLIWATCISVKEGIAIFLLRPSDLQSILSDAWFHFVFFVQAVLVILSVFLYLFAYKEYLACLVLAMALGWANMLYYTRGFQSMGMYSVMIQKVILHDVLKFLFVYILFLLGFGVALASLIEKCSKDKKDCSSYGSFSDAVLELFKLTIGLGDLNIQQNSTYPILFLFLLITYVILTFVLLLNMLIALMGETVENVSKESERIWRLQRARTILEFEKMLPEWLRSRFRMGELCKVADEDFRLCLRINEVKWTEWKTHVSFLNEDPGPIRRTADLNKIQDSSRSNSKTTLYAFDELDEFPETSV
smiles,measurement,setting,value
CCCN(C)c1cc(C(F)(F)F)nc(SCCC(=O)NCc2ccco2)n1,inhibition,[1],Active
same,inhibition,[2],inactive
same,Activity,[3],Active
same,Activity,[4],Non-Toxic
same,Activity,[5],inactive
same,inhibition,[6],inactive
